Experimental data: ChEMBL document CHEMBL2163238, “Design, synthesis, and biological evaluation of N-alkylated deoxynojirimycin (DNJ) derivatives for the treatment of dengue virus infection” (J Med Chem, 2012)
In brackets after ≈: the same amount, converted by molar mass. Activity calls are given as the source filed them. The rule behind the calls is not given here.

Experiments:
[1] = Cytotoxicity against BHK cells assessed as cell viability by MTT assay; assay type: cell-based, Mesocricetus auratus; conditions: hamster
[2] = Antiviral activity against 1 MOI BVDV NADL infected in MDBK cells assessed as reduction in viral titer after 22 hrs; assay type: functional, cell-based, Bovine viral diarrhea virus 1-NADL; conditions: Bovine viral diarrhea virus isolates and strains, MDBK, 22 h
Summary of the method: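 MDBK cells (2×10^5) infected 24 h after seeding with BVDV NADL at MOI 1, with 1 h adsorption at 37 °C. Washed, then compounds at 0.1–100 μM. Media harvested 22 h post-infection and plaque-titrated on MDBK under 1% methylcellulose for 3 days. Plaques counted directly or after neutral red staining. EC50 from dose–response curves, mean of 3 independent experiments.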

[3] = tested on: dengue virus type 2; test: Antiviral activity against 0.01 MOI DENV-2 NGC infected in BHK cells assessed as reduction in viral titer after 48 hrs; assay type: functional, organism-based
Summary of the method: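 BHK cells infected with DENV-2 New Guinea C at MOI 0.01 for 1 h. Inoculum removed, then compounds at 0.1–100 μM for 48 h at 37 °C. Supernatants titrated on Vero monolayers as 10-fold dilutions under 0.5% methylcellulose for 3–5 days. Foci detected by 4G2 immunostaining or crystal violet plaques. EC50 from dose–response curves, mean of 3 independent experiments.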

[4] = Selectivity index, ratio of CC50 for MDBK cells to EC50 for BVDV NADL infected in MDBK cells
Summary of the method: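 MDBK cells infected with BVDV NADL at MOI 1, 1 h at 37 °C, washed, then compounds at 0.1–100 μM. Media harvested at 22 h, plaque-titrated on MDBK under 1% methylcellulose for 3 days, neutral red or direct count. EC50 from yield curves; MTT CC50 in uninfected MDBK; SI = CC50/EC50.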

[5] = Selectivity index, ratio of CC50 for BHK cells to EC50 for DENV-2 NGC infected in BHK cells
Summary of the method: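 BHK cells infected with DENV-2 New Guinea C at MOI 0.01 for 1 h, then compounds at 0.1–100 μM for 48 h at 37 °C. Supernatant titrated on Vero cells under 0.5% methylcellulose, 3–5 days; foci by 4G2 immunostaining or crystal violet plaques. EC50 from yield curves; MTT CC50 in uninfected BHK; SI = CC50/EC50.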

[6] = Cytotoxicity against MDBK cells assessed as cell viability by MTT assay; assay type: cell-based, Bos taurus; conditions: cattle
[7] = Plasma protein binding in mouse plasma; assay type: ADME, cell-free; conditions: read-out: PPB (converted)
Summary of the method: (§1)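 Binding of compound to human, rat or mouse plasma protein, reported as % bound.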

[8] = biological target: T1, CYP1A2 (Homo sapiens, UniProt P05177); test: Inhibition of human CYP1A2 at 10 uM; assay type: ADME
T1 sequence (P05177 whole entry): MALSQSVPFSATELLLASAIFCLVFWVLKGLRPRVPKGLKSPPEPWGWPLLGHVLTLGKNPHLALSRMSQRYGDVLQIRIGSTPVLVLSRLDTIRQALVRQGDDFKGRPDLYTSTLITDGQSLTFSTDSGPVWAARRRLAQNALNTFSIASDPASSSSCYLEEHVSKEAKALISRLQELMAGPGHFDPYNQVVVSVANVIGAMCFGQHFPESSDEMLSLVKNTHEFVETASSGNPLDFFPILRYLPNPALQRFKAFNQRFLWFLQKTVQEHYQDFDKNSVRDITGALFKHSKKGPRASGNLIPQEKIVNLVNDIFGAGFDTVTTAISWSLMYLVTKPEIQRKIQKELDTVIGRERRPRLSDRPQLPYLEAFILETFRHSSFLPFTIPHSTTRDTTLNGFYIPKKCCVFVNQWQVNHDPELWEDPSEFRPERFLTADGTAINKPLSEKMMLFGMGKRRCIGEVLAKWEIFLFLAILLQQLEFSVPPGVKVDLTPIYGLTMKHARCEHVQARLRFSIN
Summary of the method: (§2)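 Inhibition of CYP isoforms with compound at 10 μM, reported as % inhibition. CYP3A4 run with midazolam or testosterone as substrate.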

[9] = Metabolic stability in human liver microsomes at 60 mins; assay type: ADME, Microsome; conditions: read-out: Stability
[10] = biological target: CYP2D6 (Homo sapiens, UniProt P10635); test: Inhibition of human CYP2D6 at 10 uM; assay type: ADME
Summary of the method: (§3)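 Inhibition of CYP isoforms by compounds tested at 10 μM, given as percent inhibition; contract in vitro ADME panel.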

[11] = biological target: T2, CYP3A4 (Homo sapiens, UniProt P08684); test: Inhibition of human CYP3A4 using midazolam as substrate at 10 uM; assay type: ADME; conditions: probe midazolam; summary of the method: as §2
[12] = biological target: CYP2C19 (Homo sapiens, UniProt P33261); test: Inhibition of human CYP2C19 at 10 uM; assay type: ADME; summary of the method: as §2
[13] = Metabolic stability in rat liver microsomes at 60 mins; assay type: ADME, Microsome; conditions: read-out: Stability
[14] = Aqueous solubility in PBS at pH 7.4; assay type: physicochemical; conditions: buffer
[15] = biological target: CYP2C9 (Homo sapiens, UniProt P11712); test: Inhibition of human CYP2C9 at 10 uM; assay type: ADME; summary of the method: as §3
[16] = Aqueous solubility in PBS at pH 4; assay type: physicochemical; conditions: buffer
[17] = Plasma protein binding in rat plasma; assay type: ADME, cell-free; conditions: read-out: PPB (converted); summary of the method: as §1
[18] = Metabolic stability in mouse liver microsomes at 60 mins; assay type: ADME, Microsome; conditions: read-out: Stability
[19] = Plasma protein binding in human plasma; assay type: ADME, cell-free; conditions: read-out: PPB (converted); summary of the method: as §1
[20] = biological target: Cytochrome P450 3A4 (Homo sapiens, UniProt P08684); test: (§4) Inhibition of human CYP3A4 using testosterone as substrate at 10 uM; assay type: ADME; conditions: 10 µM; summary of the method: as §2
[21] = tested on: Dengue virus; test: Antiviral activity against 0.01 MOI DENV infected in human Huh7.5 cells assessed as reduction in viral […] protein level at 0.1 to 100 uM after 2 days by Western blotting; assay type: functional, organism-based; conditions: Huh-7
[22] = Cytotoxicity against human Huh7.5 cells assessed as cell viability by DRAQ5 and Sapphire 700 staining; conditions: huh-7
[23] = biological target: T2, CYP3A4; test: as §4; assay type: ADME; conditions: probe testosterone; summary of the method: as §2

Sequence of Cytochrome P450 3A4 (P08684 whole entry): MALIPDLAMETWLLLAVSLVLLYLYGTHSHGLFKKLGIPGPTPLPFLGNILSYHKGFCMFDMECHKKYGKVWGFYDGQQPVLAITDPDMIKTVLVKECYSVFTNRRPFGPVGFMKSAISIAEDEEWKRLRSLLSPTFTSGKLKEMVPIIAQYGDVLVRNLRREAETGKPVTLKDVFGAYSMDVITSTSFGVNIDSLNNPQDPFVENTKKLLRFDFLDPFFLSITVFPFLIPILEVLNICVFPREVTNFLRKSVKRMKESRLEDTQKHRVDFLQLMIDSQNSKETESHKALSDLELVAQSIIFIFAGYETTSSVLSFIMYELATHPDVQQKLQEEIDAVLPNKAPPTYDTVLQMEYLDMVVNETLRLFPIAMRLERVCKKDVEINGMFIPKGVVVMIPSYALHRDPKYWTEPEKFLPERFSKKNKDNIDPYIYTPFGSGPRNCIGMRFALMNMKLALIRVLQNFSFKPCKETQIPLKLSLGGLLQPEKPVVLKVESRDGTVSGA
T2 sequence (P08684 whole entry): as above
Sequence of CYP2C9 (P11712 whole entry): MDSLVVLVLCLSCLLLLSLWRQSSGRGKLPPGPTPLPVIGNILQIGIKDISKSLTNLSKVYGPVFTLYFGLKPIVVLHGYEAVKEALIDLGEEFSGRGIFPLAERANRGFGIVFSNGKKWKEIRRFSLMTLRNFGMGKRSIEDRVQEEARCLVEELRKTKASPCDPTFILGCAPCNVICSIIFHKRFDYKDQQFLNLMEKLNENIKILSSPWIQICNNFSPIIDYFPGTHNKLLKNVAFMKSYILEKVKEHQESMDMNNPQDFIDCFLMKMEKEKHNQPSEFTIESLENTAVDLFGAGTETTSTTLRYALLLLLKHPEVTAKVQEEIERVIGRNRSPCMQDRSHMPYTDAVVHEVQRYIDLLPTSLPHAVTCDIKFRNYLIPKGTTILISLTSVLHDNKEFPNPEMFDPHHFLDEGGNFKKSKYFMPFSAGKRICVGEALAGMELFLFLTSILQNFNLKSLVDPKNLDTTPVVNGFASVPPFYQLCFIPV
Sequence of CYP2D6 (P10635 whole entry, canonical isoform): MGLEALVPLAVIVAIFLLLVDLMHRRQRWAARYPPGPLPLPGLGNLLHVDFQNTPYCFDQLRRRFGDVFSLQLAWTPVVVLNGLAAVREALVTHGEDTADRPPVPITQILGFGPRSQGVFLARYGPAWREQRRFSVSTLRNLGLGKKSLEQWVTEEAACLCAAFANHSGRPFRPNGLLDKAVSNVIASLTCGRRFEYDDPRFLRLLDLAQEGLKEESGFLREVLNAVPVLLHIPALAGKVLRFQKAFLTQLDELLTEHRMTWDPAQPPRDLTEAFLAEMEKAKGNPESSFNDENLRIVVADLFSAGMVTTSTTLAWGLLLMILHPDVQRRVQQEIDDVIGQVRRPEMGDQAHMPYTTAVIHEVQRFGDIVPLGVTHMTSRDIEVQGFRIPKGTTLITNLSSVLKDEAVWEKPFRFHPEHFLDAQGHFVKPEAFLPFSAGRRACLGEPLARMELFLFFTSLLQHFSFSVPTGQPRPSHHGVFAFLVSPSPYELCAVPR
Sequence of CYP2C19 (P33261 whole entry): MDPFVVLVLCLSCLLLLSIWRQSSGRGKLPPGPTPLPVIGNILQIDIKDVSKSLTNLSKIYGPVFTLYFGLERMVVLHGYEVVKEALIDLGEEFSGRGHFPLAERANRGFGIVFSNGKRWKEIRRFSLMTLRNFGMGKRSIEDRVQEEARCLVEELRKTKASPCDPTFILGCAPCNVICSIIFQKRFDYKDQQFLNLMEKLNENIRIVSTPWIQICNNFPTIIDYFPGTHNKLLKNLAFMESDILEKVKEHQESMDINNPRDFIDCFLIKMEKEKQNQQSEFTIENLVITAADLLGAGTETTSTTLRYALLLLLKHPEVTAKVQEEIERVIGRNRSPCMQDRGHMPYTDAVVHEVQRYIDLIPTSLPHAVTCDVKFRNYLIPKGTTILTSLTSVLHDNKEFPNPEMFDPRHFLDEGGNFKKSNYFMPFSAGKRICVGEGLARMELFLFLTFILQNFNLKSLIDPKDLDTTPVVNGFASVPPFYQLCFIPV

| SMILES | CC50 [1] | EC50 [2] | EC50 [3] | Ratio CC50/EC50 [4] | Ratio CC50/EC50 [5] | CC50 [6] | fraction unbound [7] | inhibition at 10 µM [8] | remaining at 1 h [9] | inhibition at 10 µM [10] | inhibition at 10 µM [11] | inhibition at 10 µM [12] | remaining at 1 h [13] | solubility [14] | inhibition at 10 µM [15] | solubility [16] | fraction unbound [17] | remaining at 1 h [18] | fraction unbound [19] | inhibition (INH) [20] | other results |
| --- | --- | --- | --- | --- | --- | --- | --- | --- | --- | --- | --- | --- | --- | --- | --- | --- | --- | --- | --- | --- | --- |
| CC1CCC(OCCCCCCN2C[C@H](O)[C@@H](O)[C@H](O)[C@H]2CO)CC1C (stereo partly specified) | > 500000 nM | 3500 nM | 400 nM | >143 | > 1250 | > 500000 nM |  |  |  |  |  |  |  |  |  |  |  |  |  |  |  |
| Cc1ccccc1OCCCCCCN1C[C@H](O)[C@@H](O)[C@H](O)[C@H]1CO | 450000 nM | 400 nM | 500 nM | >1250 | 900 | > 500000 nM |  |  |  |  |  |  |  |  |  |  |  |  |  |  |  |
| CCCC(CCC)OCCCCCCN1C[C@H](O)[C@@H](O)[C@H](O)[C@H]1CO | 425000 nM | 600 nM | 300 nM |  |  | > 500000 nM | 0.17 | 2% | 73% | 9.1% | 2.5% | -1.1% | 80% | 302 µM (≈ 109 µg/mL) | 43.5% | 290 µM (≈ 105 µg/mL) | 0.23 | 77% | 0.09 | 4.2% |  |
| OC[C@@H]1[C@@H](O)[C@H](O)[C@@H](O)CN1CCCCCCOc1c(F)c(F)c(F)c(F)c1F | > 500000 nM | 1000 nM | 1700 nM | >500 | >294 | > 500000 nM |  |  |  |  |  |  |  |  |  |  |  |  |  |  |  |
| OC[C@@H]1[C@@H](O)[C@H](O)[C@@H](O)CN1CCCCCCOC1CCCC1 | > 500000 nM | 300 nM | 1400 nM | >1667 | >357 | > 500000 nM |  |  |  |  |  |  |  |  |  |  |  |  |  |  |  |
| OC[C@@H]1[C@@H](O)[C@H](O)[C@@H](O)CN1CCCCCCOc1cccc(F)c1 | > 500000 nM | 500 nM | 400 nM |  |  | > 500000 nM | 0.21 | 0.2% | 87% | 10.3% | -2.3% | 0.7% | […] | 283 µM (≈ 101 µg/mL) | 6.2% | 271 µM (≈ 96.9 µg/mL) | 0.29 | 104% | 0.22 |  | Activity [21]: Active; Activity [3]: Dose-dependent effect; Activity [22]: Non-toxic; inhibition at 10 µM [23]: -2.3% |
| OC[C@@H]1[C@@H](O)[C@H](O)[C@@H](O)CN1CCCCCCOc1cccc(C(F)(F)F)c1 | 400000 nM | 1500 nM | 400 nM |  |  | > 500000 nM | 0.08 | 0.2% | 94% | 3.4% | -18.5% | -2.5% | 81% | 278 µM (≈ 113 µg/mL) | 37.6% | 281 µM (≈ 114 µg/mL) | 0.1 | 92% | 0.07 | 3.2% |  |
| Cc1cccc(OCCCCCCN2C[C@H](O)[C@@H](O)[C@H](O)[C@H]2CO)c1 | > 500000 nM | 600 nM | 600 nM |  |  | > 500000 nM | 0.17 | 21.4% | 87% | 12.8% | 28.7% | 3.9% | 81% | 286 µM (≈ 101 µg/mL) | 8.9% | 279 µM (≈ 98.6 µg/mL) | 0.21 | […] | 0.2 | 2.3% |  |
| OC[C@@H]1[C@@H](O)[C@H](O)[C@@H](O)CN1CCCCCCOc1ccccc1 | > 500000 nM | 900 nM | 1700 nM | >556 | >294 | > 500000 nM |  |  |  |  |  |  |  |  |  |  |  |  |  |  |  |
| CCC1CCC(OCCCCCCN2C[C@H](O)[C@@H](O)[C@H](O)[C@H]2CO)CC1 (stereo partly specified) | 475000 nM | 400 nM | 300 nM | >1250 | 1583 | > 500000 nM |  |  |  |  |  |  |  |  |  |  |  |  |  |  |  |
